Data: ChEMBL document CHEMBL3739299, “8-Hydroxyquinoline-based inhibitors of the Rce1 protease disrupt Ras membrane localization in human cells” (Bioorg Med Chem, 2016)
Activity calls are given as the source filed them. No cut-off for these calls is given here.

Columns and labels:
[1] = biological target: T1, CAAX prenyl protease 2 (Homo sapiens) (UniProt Q9Y256); assay: Inhibition of human Rce1-mediated CaaX protease activity using […] and […] as substrate assessed as residual activity at 10 uM measured every 30 to 60 seconds for 60 mins
T1 sequence (whole entry): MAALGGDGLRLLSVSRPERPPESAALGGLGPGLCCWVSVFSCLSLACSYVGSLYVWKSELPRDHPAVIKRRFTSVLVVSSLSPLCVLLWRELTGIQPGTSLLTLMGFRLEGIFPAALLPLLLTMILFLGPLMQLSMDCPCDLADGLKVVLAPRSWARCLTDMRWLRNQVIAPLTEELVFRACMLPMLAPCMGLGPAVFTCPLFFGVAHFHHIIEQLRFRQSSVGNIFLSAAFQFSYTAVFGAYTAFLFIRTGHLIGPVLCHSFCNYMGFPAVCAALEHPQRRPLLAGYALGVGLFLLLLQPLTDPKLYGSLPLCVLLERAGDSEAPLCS
Procedure, shortened: (§1)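 Membranes from yeast SM3614 (ste24 rce1 null) overexpressing human Rce1, 0.25 mg/mL final in 200 mM Tris pH 7.5, 200 mM NaCl, 1 mg/mL BSA. […] Reaction started with 20 μM ABZ-KSKTKC(farnesyl)QLIM. Fluorescence (ex 320/em 420) read every 30–60 s for 60 min at 30 °C. Initial velocities trypsin-normalised; activity given as % of DMSO control.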

[2] = Cytotoxicity against human HCT116 cells assessed as cell death at 25 uM after 20 hrs by celltiter blue assay (reference value: 0.4%); assay type: cell-based; conditions: hct-116, 20 h
Procedure, shortened: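 HCT-116 cells grown in DMEM with 10% FBS and 1% NEAA at 37 °C, 5% CO2, seeded 7 × 10^3 per well, exposed 20 h to 25 μM compound (0.4% DMSO vehicle; untreated control). CellTiter-Blue added for 4 h, fluorescence read at 560/590 nm. Values relative to untreated cells, mean of three independent experiments with SEM.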

CAAX prenyl protease 2 = biological target: T2, CAAX prenyl protease 2 (Homo sapiens, UniProt Q9Y256); assay: Inhibition of human Rce1-mediated CaaX protease activity using ABZ-KSKTKC(farnesyl)QIIM and ABZ-KSKTKC(farnesyl)VIQI as substrate assessed as residual activity measured every 30 to 60 seconds for 60 mins; procedure, shortened: as §1
T2 sequence (Q9Y256 whole entry): T1 sequence (whole entry)

[3] = biological target: T3, CAAX prenyl protease 1 homolog (Homo sapiens) (UniProt O75844); assay: Inhibition of human FACE1-mediated CaaX protease activity at 10 uM measured every 30 to 60 seconds for 60 mins
T3 sequence (whole entry): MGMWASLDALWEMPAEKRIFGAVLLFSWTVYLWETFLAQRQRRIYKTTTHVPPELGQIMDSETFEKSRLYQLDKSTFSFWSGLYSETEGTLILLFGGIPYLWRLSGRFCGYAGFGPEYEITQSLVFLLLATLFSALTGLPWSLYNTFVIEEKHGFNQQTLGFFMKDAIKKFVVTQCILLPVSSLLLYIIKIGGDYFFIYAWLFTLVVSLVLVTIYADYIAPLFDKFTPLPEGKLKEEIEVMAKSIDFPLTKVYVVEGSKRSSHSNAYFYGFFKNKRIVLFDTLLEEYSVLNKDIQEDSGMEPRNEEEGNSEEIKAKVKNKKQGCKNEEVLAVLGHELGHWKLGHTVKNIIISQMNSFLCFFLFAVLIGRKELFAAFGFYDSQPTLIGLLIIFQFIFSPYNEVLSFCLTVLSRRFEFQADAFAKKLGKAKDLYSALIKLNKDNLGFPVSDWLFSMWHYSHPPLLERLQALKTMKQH
Procedure, shortened: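 Human Ste24 overexpressed in yeast strain SM3614 (ste24 rce1 null); membranes 0.25 mg/mL final in 200 mM Tris pH 7.5, 200 mM NaCl, 1 mg/mL BSA. Pretreated 15 min at 30 °C with 10 μM compound in duplicate, then 20 μM ABZ-KSKTKC(farnesyl)VIQL substrate added. Fluorescence (ex 320/em 420) read every 30–60 s for 60 min at 30 °C. Initial velocities normalised via trypsin-digest maximum fluorescence and expressed as % of DMSO control. SD shown.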

[4] = test system: Protein farnesyltransferase (Rattus norvegicus); assay: Inhibition of protein farnesyltransferase (rat) at 50 uM measured every 40 seconds for 60 mins

Activity [1] | IC50 (CAAX prenyl protease 2) | inhibition [3] | inhibition [4] | Structure (SMILES) | Cell death [2]
89% | – | – | – | O=C(Nc1ccc2ccccc2c1)c1ccc(NC(c2ccccc2)c2ccccc2)cc1 | –
64% | – | – | – | O=[N+]([O-])c1ccc(NC(c2ccc(Br)cc2)c2ccc3cccnc3c2O)cc1 (stereo not given) | < 10%
32% | 8.2 µM | inactive | – | O=C(O)c1ccc(NC(c2ccc(F)cc2)c2ccc3cccnc3c2O)cc1 (stereo not given) | < 10%
82% | – | – | – | Oc1c(CNc2ccccc2)ccc2cccnc12 | < 10%
45% | 9.4 µM | inactive | – | Oc1c(C(Nc2ccccc2)c2c(F)cc(Br)cc2F)ccc2ccccc12 (stereo not given) | 40%
71% | – | – | – | CCOC(=O)c1ccc(NC(c2ccc(Cl)cc2)c2ccc3cccnc3c2O)cc1 (stereo not given) | < 10%
73% | – | – | – | Oc1c(C(Nc2ccccc2)c2ccccc2)cc(Br)c2cccnc12 (stereo not given) | –
77% | – | – | – | c1ccc(NC(c2ccccc2)c2ccc3ccccc3c2)cc1 (stereo not given) | –
51% | – | – | – | Oc1ccc2ccc(O)c(C(Nc3ccccc3)c3ccccc3)c2c1 (stereo not given) | < 10%
89% | – | – | – | CCOC(=O)c1ccc(NC(c2ccc(C(F)(F)F)cc2)c2ccc3cccnc3c2O)cc1 (stereo not given) | < 10%
51% | – | – | – | Oc1c(C(Nc2ccccc2)c2ccccc2)ccc2cc3ccccc3nc12 (stereo not given) | –
83% | – | – | – | CCOC(=O)c1ccc(NC(c2ccc(Br)cc2)c2ccc(Br)cc2)cc1 | –
76% | 16 µM | inactive | – | N#Cc1ccc(C(Nc2ccc(C(=O)O)cc2)c2ccc3cccnc3c2O)cc1 (stereo not given) | –
80% | – | – | – | O=C(Nc1ccccc1)c1ccc(NC(c2ccc(Br)cc2)c2ccc(Br)cc2)cc1 | –
64% | – | – | – | O=C(O)c1ccc(NC(c2ccc3cccnc3c2O)c2c(F)cc(Br)cc2F)cc1 (stereo not given) | < 10%
83% | – | – | – | Oc1c(C(Nc2nc3ccccc3s2)c2ccccc2)ccc2cccnc12 (stereo not given) | < 10%
82% | – | – | – | c1ccc(NC(c2ccccc2)c2ccc3cccnc3c2)cc1 (stereo not given) | –
59% | – | – | – | Oc1ccc2ccccc2c1C(Nc1ccccc1)c1ccccc1 (stereo not given) | < 10%
70% | 14 µM | inactive | – | O=C(O)c1ccc(NC(c2cccnc2)c2ccc3cccnc3c2O)cc1 (stereo not given) | –

Activity [1] | IC50 (CAAX prenyl protease 2) | inhibition [3] | inhibition [4] | Structure (SMILES) | Cell death [2]
78% | – | – | – | O=C(Nc1ccccc1)c1ccc(NC(c2ccccc2)c2ccccc2)cc1 | –
21% | 3.8 µM | inactive | – | O=C(O)c1ccc(NC(c2ccc3ccccc3c2O)c2c(F)cc(Br)cc2F)cc1 (stereo not given) | < 10%
90% | 38 µM | inactive | – | O=C(O)c1ccc(NC(c2ccccn2)c2ccc3cccnc3c2O)cc1 (stereo not given) | –
83% | – | – | – | Cc1ccc2ccc(C(Nc3ccccc3)c3ccccc3)c(O)c2n1 (stereo not given) | –
25% | 6.9 µM | inactive | – | O=C(O)c1ccc(NC(c2ccccc2)c2ccc3cccnc3c2O)cc1 (stereo not given) | < 10%
17% | 4.9 µM | inactive | – | Oc1c(C(Nc2ccccc2)c2ccccc2)ccc2ccccc12 (stereo not given) | < 10%
78% | – | – | – | O=C(Nc1ccccc1)c1ccc(NC(c2ccccc2)c2ccc(Br)cc2)cc1 (stereo not given) | –
54% | 8.8 µM | inactive | – | Cc1ccc(NC(c2ccccc2)c2ccc3cccnc3c2O)cc1 (stereo not given) | –
75% | – | – | – | O=C(OCc1ccccc1)c1ccc2ccc(C(Nc3ccccc3)c3ccccc3)c(O)c2n1 (stereo not given) | –
59% | – | – | – | Oc1c(C(Nc2ccccc2)C2CCCCC2)ccc2cccnc12 (stereo not given) | < 10%
52% | – | – | – | CCOC(=O)c1ccc(NC(c2ccccc2)c2ccc3cccnc3c2O)cc1 (stereo not given) | < 10%
27% | 5.4 µM | inactive | – | Oc1c(C(Nc2ccccc2)c2ccccc2)cc(Br)c2ccccc12 (stereo not given) | < 10%
56% | – | – | – | N#Cc1ccc(NC(c2ccccc2)c2ccc3cccnc3c2O)cc1 (stereo not given) | < 10%
83% | – | – | – | N#Cc1ccc2ccc(C(Nc3ccccc3)c3ccccc3)c(O)c2n1 (stereo not given) | –
65% | – | – | – | COC(=O)c1ccc(NC(c2ccccc2)c2ccc3cccnc3c2OC)cc1 (stereo not given) | < 10%
90% | – | – | – | O=C(O)c1ccc(NC(c2ccccc2)c2ccccc2)cc1 | –
23% | 3.9 µM | inactive | – | O=C(O)c1ccc(NC(c2ccc(Br)cc2)c2ccc3ccccc3c2O)cc1 (stereo not given) | < 10%
72% | – | – | – | O=C(O)c1cccc(NC(=O)c2ccc(NC(c3ccccc3)c3ccccc3)cc2)c1 | –
83% | – | – | – | O=C(O)c1ccc(NC(c2ccc(Br)cc2)c2ccc(Br)cc2)cc1 | –

Activity [1] | IC50 (CAAX prenyl protease 2) | inhibition [3] | inhibition [4] | Structure (SMILES) | Cell death [2]
63% | – | – | – | CCOC(=O)c1ccc(NC(c2ccc(F)cc2)c2ccc3cccnc3c2O)cc1 (stereo not given) | < 10%
77% | – | – | – | O=C(O)c1ccc2ccc(C(Nc3ccccc3)c3ccccc3)c(O)c2n1 (stereo not given) | –
38% | 5 µM | inactive | – | CC(C)(C)c1ccc(NC(c2ccccc2)c2ccc3ccccc3c2O)cc1 (stereo not given) | < 10%
34% | 9.8 µM | inactive | – | O=C(O)c1ccc(NC(c2ccc3cccnc3c2O)C2CCCCC2)cc1 (stereo not given) | < 10%
73% | – | – | – | Oc1c(C(/N=C/c2ccccc2)c2ccccc2)ccc2cccnc12 (stereo not given) | < 10%
68% | – | – | – | Oc1c(C(Nc2ccccc2)c2ccccc2)cc(Cl)c2cccnc12 (stereo not given) | –
86% | – | – | – | O=C(O)c1ccc(NC(c2ccccc2)c2ccc(Br)cc2)cc1 (stereo not given) | –
76% | – | – | – | Oc1c(C(Nc2ccccc2)c2c(F)cc(Br)cc2F)ccc2cccnc12 (stereo not given) | < 10%
82% | – | – | – | CCOC(=O)c1ccc(NC(c2ccc3cccnc3c2O)C2CCCC2)cc1 (stereo not given) | < 10%
82% | – | – | – | CCOC(=O)c1ccc(NC(c2ccccc2)c2ccccc2)cc1 | < 10%
23% | 5.3 µM | inactive | inactive | O=C(O)c1cccc(NC(c2ccccc2)c2ccc3ccccc3c2O)c1 (stereo not given) | < 10%
32% | 7.1 µM | inactive | – | Cc1ccc(C(Nc2ccc(C(=O)O)cc2)c2ccc3cccnc3c2O)cc1 (stereo not given) | –
19% | 4.2 µM | inactive | – | O=C(O)c1ccc(NC(c2ccccc2)c2ccc3ccccc3c2O)cc1 (stereo not given) | < 10%
79% | – | – | – | CCOC(=O)c1ccc(NC(c2ccccc2)c2ccc(Br)cc2)cc1 (stereo not given) | –
89% | – | – | – | CCCCCCCCOc1ccc(C(Nc2ccccc2)c2ccc3cccnc3c2O)cc1 (stereo not given) | –
81% | – | – | – | O=C(NC(c1ccccc1)c1ccc2cccnc2c1O)c1ccccc1 (stereo not given) | < 10%
85% | 11 µM | inactive | – | O=[N+]([O-])c1ccc(C(Nc2ccccc2)c2ccc3cccnc3c2O)cc1 (stereo not given) | –
63% | – | – | – | C[C@@H](N[C@H](c1ccccc1)c1c(O)ccc2ccccc12)c1ccccc1 | –
